Measurements reported in ChEMBL document CHEMBL4425095, “Novel Cephalosporins Selectively Active on Nonreplicating Mycobacterium tuberculosis” (J Med Chem, 2016).
Converted amounts (≈) assume the structure as drawn.

Experiments:
Assay type in all cases: functional
[1] = tested on: Mycobacterium tuberculosis; experiment: Antimycobacterial activity against non-replicating Mycobacterium tuberculosis mc2 6220 harboring panCD/lysA deletion mutant incubated for 3 days measured at OD580 = 0.1 by two-fold serial dilution method
How it was run: (§1)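 M. tuberculosis mc26220 washed twice in PBS-tyloxapol and resuspended in Sauton's-based nonreplicating medium (pH 5.0, butyrate 0.05%, BSA, tyloxapol, lysine, pantothenate, 0.5 mM NaNO2). Incubated at 1% O2, 5% CO2 with 2-fold serially diluted compound from DMSO. After 3 days, diluted 5-fold in fresh replicating medium for outgrowth at 20% O2. Reported as MIC90.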

[2] = tested on: Mycobacterium tuberculosis; experiment: Antimycobacterial activity against replicating Mycobacterium tuberculosis mc2 6220 harboring panCD/lysA deletion mutant by two-fold serial dilution method
How it was run: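 M. tuberculosis mc26220 in replicating medium supplemented with glycerol (final 0.5%), OADC, casamino acids 0.05%, lysine 240 μg/mL and pantothenate 24 μg/mL. Exposed to 2-fold serially diluted compound from DMSO. OD580 read after 7 days at 20% O2, 5% CO2. Reported as MIC90.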

[3] = tested on: Mycobacterium tuberculosis; experiment: Antimycobacterial activity against non-replicating Mycobacterium tuberculosis mc2 6220 harboring panCD/lysA deletion mutant incubated for 7 days measured at OD580 = 0.1 by two-fold serial dilution method; how it was run: as §1
[4] = tested on: Mycobacterium tuberculosis; experiment: Antimycobacterial activity against non-replicating Mycobacterium tuberculosis mc2 6220 harboring panCD/lysA deletion mutant incubated for 7 days measured at OD580 = 0.01 by two-fold serial dilution method; how it was run: as §1

Structure (SMILES) | MIC90 [1] [µg/mL] | MIC90 [2] [µg/mL] | MIC90 [3] [µg/mL] | MIC90 [4] [µg/mL]
CC1=C(c2nc(C)no2)N2C(=O)[C@@H](NC(=O)COc3cccc(Cl)c3)[C@H]2SC1 | 2.59 (≈ 6.15 µM) | >100 |  | 
CCCc1noc(C2=C(C)CS[C@@H]3[C@H](NC(=O)Cc4ccc(Cl)cc4)C(=O)N23)n1 | 2.63 (≈ 6.07 µM) | >100 |  | 
CCCc1noc(C2=C(C)CS[C@@H]3[C@H](NC(=O)CCc4ccc(F)cc4)C(=O)N23)n1 |  | >100 | 0.91 (≈ 2.11 µM) | 0.48 (≈ 1.11 µM)
COC(=O)C1=C(C)CS[C@@H]2[C@H](NC(=O)COc3ccccc3)C(=O)N12 |  | >100 | 2.93 (≈ 8.08 µM) | 2.07 (≈ 5.71 µM)
CC1=C(C(=O)O)N2C(=O)[C@@H](NC(=O)c3ccc(Cl)cc3)[C@H]2SC1 |  | >100 | >35.28 | >35.28
CCCOC(=O)C1=C(C)CS[C@@H]2[C@H](NC(=O)COc3ccc(Cl)cc3)C(=O)N12 |  | >100 | 1.34 (≈ 3.15 µM) | 0.66 (≈ 1.55 µM)
COc1ccc(OCC(=O)N[C@@H]2C(=O)N3C(C(=O)OCc4ccccc4)=C(C)CS[C@H]23)cc1 |  | >100 | 2.53 (≈ 5.4 µM) | 1.54 (≈ 3.29 µM)
CC1=C(C(=O)O)N2C(=O)[C@@H](NC(=O)CCc3ccc(Br)cc3)[C@H]2SC1 |  | 96.13 (≈ 226 µM) | >42.53 | >42.53
COC(=O)C1=C(C)CS[C@@H]2[C@H](NC(=O)[C@@H](c3ccccc3)N(C)C)C(=O)N12 |  | >100 | >38.95 | >38.95
CC(=O)OCC1=C(C(=O)O)N2C(=O)[C@@H](NC(=O)Cc3cccs3)[C@H]2SC1 [CEPHALOTHIN] |  | >100 | >100 | 95.53 (≈ 241 µM)
COc1ccc(CCC(=O)N[C@@H]2C(=O)N3C(C(=O)OCc4ccccc4)=C(C)CS[C@H]23)cc1 |  | >100 | 0.42 (≈ 0.9 µM) | 0.39 (≈ 0.836 µM)
CCCCOc1ccc(CCC(=O)N[C@@H]2C(=O)N3C(c4nc(C)no4)=C(C)CS[C@H]23)cc1 | 59.36 (≈ 130 µM) | >100 |  | 
CC1=C(c2nc(C)no2)N2C(=O)[C@@H](NC(=O)COc3ccc(Cl)cc3)[C@H]2SC1 |  | >100 | 1.72 (≈ 4.09 µM) | 1.2 (≈ 2.85 µM)
CCCCOC(=O)C1=C(C)CS[C@@H]2[C@H](NC(=O)COc3ccc(OC)cc3)C(=O)N12 |  | >100 | 1.12 (≈ 2.58 µM) | 0.71 (≈ 1.63 µM)
CNC(=O)C1=C(C)CS[C@@H]2[C@H](NC(=O)COc3ccccc3)C(=O)N12 |  | >100 | >36.14 | >36.14
CCCCOC(=O)C1C(C)=CS[C@@H]2[C@H](NC(=O)COc3ccccc3)C(=O)N12 (stereo partly specified) |  | >100 | 1.28 (≈ 3.16 µM) | 0.79 (≈ 1.95 µM)
CCCCOC(=O)C1=C(C)CS[C@@H]2[C@H](NC(=O)CCc3ccc(OC)cc3)C(=O)N12 |  | >100 | 0.26 (≈ 0.601 µM) | 0.24 (≈ 0.555 µM)
CC1=C(c2nc(C)no2)N2C(=O)[C@@H](NC(=O)OC(C)(C)C)[C@H]2SC1 |  | >100 | 9.16 (≈ 26 µM) | 5.3 (≈ 15 µM)
COc1ccc(CCC(=O)N[C@@H]2C(=O)N3C(C(=O)OC4CCCC4)=C(C)CS[C@H]23)cc1 |  | 44.33 (≈ 99.7 µM) | 0.96 (≈ 2.16 µM) | 0.84 (≈ 1.89 µM)
COC(=O)C1=C(C)CS[C@@H]2[C@H](NC(=O)CCc3ccccc3)C(=O)N12 |  | >100 | 1.27 (≈ 3.52 µM) | 10.4 (≈ 28.9 µM)
CCCOC(=O)C1C(C)=CS[C@@H]2[C@H](NC(=O)CCc3ccc(OC)cc3)C(=O)N12 (stereo partly specified) |  | 49.5 (≈ 118 µM) | <0.23 | 0.21 (≈ 0.502 µM)

Structure (SMILES) | MIC90 [1] [µg/mL] | MIC90 [2] [µg/mL] | MIC90 [3] [µg/mL] | MIC90 [4] [µg/mL]
CCCc1noc(C2=C(C)CS[C@@H]3[C@H](NC(=O)CCc4ccc(OC)cc4)C(=O)N23)n1 |  | >100 | 0.67 (≈ 1.51 µM) | 0.37 (≈ 0.836 µM)
CC1=C(c2nc(C)no2)N2C(=O)[C@@H](NC(=O)COc3ccc(C)cc3)[C@H]2SC1 | 7.42 (≈ 18.5 µM) | >100 |  | 
CCCCOc1ccc(CCC(=O)N[C@@H]2C(=O)N3C(c4nc(CCC)no4)=C(C)CS[C@H]23)cc1 |  | >100 | 0.76 (≈ 1.57 µM) | 0.47 (≈ 0.97 µM)
COC(=O)C1=C(C)CS[C@@H]2[C@H](NC(=O)COc3ccc(OC)cc3)C(=O)N12 |  | >100 | 4.28 (≈ 10.9 µM) | 2.01 (≈ 5.12 µM)
COc1ccc(OCC(=O)N[C@@H]2C(=O)N3C(c4nc(C)no4)=C(C)CS[C@H]23)cc1 | 14.57 (≈ 35 µM) | >100 |  | 
CC1=CS[C@@H]2[C@H](NC(=O)COc3ccccc3)C(=O)N2[C@H]1CO | >100 | >100 |  | 
C=CC1=C(C(=O)O)N2C(=O)[C@@H](NC(=O)/C(=N\O)c3csc(N)n3)[C@H]2SC1 |  | 4.11 (≈ 10.4 µM) | >100 | 77.84 (≈ 197 µM)
CCCc1noc(C2=C(C)CS[C@@H]3[C@H](NC(=O)COc4ccc(C)cc4)C(=O)N23)n1 | 14.31 (≈ 33.4 µM) | >100 |  | 
CCCCOC(=O)C1=C(C)CS[C@@H]2[C@H](NC(=O)CCc3ccc(Cl)cc3)C(=O)N12 |  | >100 | 1.24 (≈ 2.84 µM) | 0.72 (≈ 1.65 µM)
CC1=C(C(N)=O)N2C(=O)[C@@H](NC(=O)COc3ccccc3)[C@H]2SC1 |  | >100 | >100 | 59.68 (≈ 172 µM)
CCCc1noc(C2=C(C)CS[C@@H]3[C@H](NC(=O)CCc4ccccc4Cl)C(=O)N23)n1 |  | >100 | 1.27 (≈ 2.84 µM) | 0.52 (≈ 1.16 µM)
CC1=C(C(=O)O/N=C(\C)N)N2C(=O)[C@@H](NC(=O)COc3ccccc3)[C@H]2SC1 |  | >100 | 8.12 (≈ 20.1 µM) | 5.6 (≈ 13.8 µM)
CCOC(=O)C1=C(C)CS[C@@H]2[C@H](NC(=O)CCc3ccccc3)C(=O)N12 |  | >100 | 1.15 (≈ 3.07 µM) | 0.47 (≈ 1.26 µM)
CCOC(=O)C1=C(C)CS[C@@H]2[C@H](NC(=O)COc3ccc(OC)cc3)C(=O)N12 |  | 47.1 (≈ 116 µM) | 0.89 (≈ 2.19 µM) | 0.53 (≈ 1.3 µM)
CC1=C(C(=O)O)N2C(=O)[C@@H](NC(=O)COc3ccccc3)[C@H]2SC1 |  | >100 | >34.84 | >34.84
COC[C@H]1C(C)=CS[C@@H]2[C@H](NC(=O)COc3ccccc3)C(=O)N21 |  | >87.82 | >34.84 | >34.84
COC(=O)C1=C(C)CS[C@@H]2[C@H](NC(=O)[C@H](NC(=O)OC(C)(C)C)c3ccccc3)C(=O)N12 |  | >100 | 18.07 (≈ 39.2 µM) | 16.51 (≈ 35.8 µM)
CC1=C(C(=O)OCc2ccccc2)N2C(=O)[C@@H](NC(=O)COc3ccc(Cl)cc3)[C@H]2SC1 |  | >100 | 8.07 (≈ 17.1 µM) | 0.87 (≈ 1.84 µM)
C#CCOC(=O)C1=C(C)CS[C@@H]2[C@H](NC(=O)COc3ccc(Cl)cc3)C(=O)N12 |  | >100 | 3.95 (≈ 9.39 µM) | 1.53 (≈ 3.64 µM)
CCCCOC(=O)C1=C(C)CS[C@@H]2[C@H](NC(=O)COc3ccc(Cl)cc3)C(=O)N12 |  | >100 | 1.01 (≈ 2.3 µM) | 0.43 (≈ 0.98 µM)
